{"source": "paper PMC2643122", "about": "(Molecular Microbiology, 2008)", "key": {"Candida albicans": {"system": "Candida albicans", "conditions": "cited from earlier work"}, "C. albicans Ssa2p": {"system": "C. albicans Ssa2p", "conditions": "ref Li et al., 2006; cited from earlier work"}, "rSsa2p [1]": {"target": "T1, rSsa2p (Candida albicans, UniProt P46587)", "T1 sequence (P46587 whole entry)": "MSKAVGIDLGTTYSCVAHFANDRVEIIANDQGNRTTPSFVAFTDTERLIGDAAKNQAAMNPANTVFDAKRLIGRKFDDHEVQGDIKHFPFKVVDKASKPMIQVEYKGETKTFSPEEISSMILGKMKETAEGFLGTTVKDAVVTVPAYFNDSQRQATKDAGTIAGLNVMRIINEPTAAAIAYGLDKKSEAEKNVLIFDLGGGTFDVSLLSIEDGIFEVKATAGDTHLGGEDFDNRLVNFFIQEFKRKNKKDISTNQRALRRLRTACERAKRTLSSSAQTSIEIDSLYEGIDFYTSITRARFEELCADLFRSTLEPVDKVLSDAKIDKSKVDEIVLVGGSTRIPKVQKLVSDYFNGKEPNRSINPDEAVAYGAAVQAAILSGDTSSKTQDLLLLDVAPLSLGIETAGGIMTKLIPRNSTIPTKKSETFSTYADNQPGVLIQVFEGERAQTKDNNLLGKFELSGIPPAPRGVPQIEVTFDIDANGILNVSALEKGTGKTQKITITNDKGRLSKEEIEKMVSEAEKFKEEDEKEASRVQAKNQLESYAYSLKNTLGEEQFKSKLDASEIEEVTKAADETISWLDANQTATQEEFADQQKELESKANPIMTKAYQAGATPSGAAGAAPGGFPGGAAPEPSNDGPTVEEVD", "assay": "FPLC gel filtration determination of dissociation constants", "assay_type": "binding"}, "[2]": {"conditions": "ref Li et al., 2006; cited from earlier work"}, "yeast cells": {"system": "yeast cells", "conditions": "ref Koshlukova et al., 2000; Vylkova et al., 2007; cited from earlier work"}, "C. albicans [3]": {"system": "C. albicans", "assay": "Hst 5 translocation assay", "assay_type": "cell-based, Candida albicans", "in_short": "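Early log-phase cells (1 × 10^8) were washed twice and suspended in 1 ml 10 mM NaPB, then given biotinylated Hst 5 (15 μM final) for 30 min at room temperature. Washed cells were pelleted at 3 300 g, 4°C, glass-bead disrupted and spun 15 700 g, 10 min. Cytosolic protein (10 μg) was separated by 16% Tricine SDS-PAGE, blotted with streptavidin-HRP, detected by ECL and quantified densitometrically. Means ± standard errors of triplicate independent assays.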"}, "C. albicans [4]": {"system": "C. albicans", "assay": "Candidacidal assay of Hst 5", "assay_type": "cell-based, Candida albicans", "in_short": "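Strains (integrated at RP10 in ssa2Δ background) grown overnight in YPD with uridine 50 μg ml−1 at 30°C, washed twice in 10 mM NaPB, resuspended to 10^6 cells ml−1. Exposed to 15 μM Hst 5, 1 h, 30°C, 250 r.p.m. Diluted, 500 cells plated on YPD agar, 48 h room temperature. Percent death versus buffer-only cells. Three independent transformants per mutant; each assay repeated ≥3 times.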"}, "human tissues": {"system": "human tissues", "conditions": "discussion statement without its own reference; cited from earlier work"}, "rSsa2p [5]": {"target": "T1, rSsa2p", "assay": "Limited thermolysin proteolysis of cross-linked rSsa2p–BHst 5 complexes", "assay_type": "binding", "conditions": "thermolysin 5 μg ml^−1, 30°C, 1 h; silver-stained 15% SDS-PAGE"}, "DnaK": {"system": "DnaK", "conditions": "2001, cited from earlier work; for binding by bacterial DnaK related to uptake and killing: ref Kragol et al."}}, "note": "“Also recorded” adds a separate entry of the source. Where no end group is shown, it is not given here.", "data": [{"molecule": "C[C@H](NC(=O)[C@H](Cc1cnc[nH]1)NC(=O)[C@H](CO)NC(=O)[C@@H](N)CC(=O)O)C(=O)N[C@@H](CCCCN)C(=O)N[C@@H](CCCNC(=N)N)C(=O)N[C@@H](Cc1cnc[nH]1)C(=O)N[C@@H](Cc1cnc[nH]1)C(=O)NCC(=O)N[C@@H](Cc1ccc(O)cc1)C(=O)N[C@@H](CCCCN)C(=O)N[C@@H](CCCNC(=N)N)C(=O)N[C@@H](CCCCN)C(=O)N[C@@H](Cc1ccccc1)C(=O)N[C@@H](Cc1cnc[nH]1)C(=O)N[C@@H](CCC(=O)O)C(=O)N[C@@H](CCCCN)C(=O)N[C@@H](Cc1cnc[nH]1)C(=O)N[C@@H](Cc1cnc[nH]1)C(=O)N[C@@H](CO)C(=O)N[C@@H](Cc1cnc[nH]1)C(=O)N[C@@H](CCCNC(=N)N)C(=O)NCC(=O)N[C@@H](Cc1ccc(O)cc1)C(=O)O", "note": "[Hst 5, Histatin 5]", "values": [{"measurement": "resistance of SSA1 knockouts to Hst 5", "setting": "Candida albicans; SSA1 knockout, ref Li et al., 2006", "value": "only mildly resistant"}, {"measurement": "intracellular uptake and killing in C. albicans SSA2 deletion mutants", "setting": "Candida albicans; SSA2 deletion, ref Li et al., 2006", "value": "significantly reduced"}, {"measurement": "fungicidal activity for Candida albicans and other fungal pathogens", "setting": "Candida albicans; associated with oral candidiasis, background statement without its own reference", "value": "strongly fungicidal"}, {"measurement": "inhibition of Hst 5 killing by drugs blocking endocytosis", "setting": "Candida albicans; pre-treatment of cells, ref Zhu et al., 2006", "value": "inhibited by pre-treatment of cells with drugs blocking endocytosis"}, {"measurement": "salt sensitivity", "setting": "Candida albicans; ref Dong et al., 2003, Jang et al., 2008", "value": "salt sensitive"}, {"measurement": "association with Ssa2p compared with Ssa1p", "setting": "C. albicans Ssa2p", "value": "stronger association"}, {"measurement": "competition for nucleotide binding sites in Ssa2p", "setting": "rSsa2p [1]; gel filtration with ATP or ADP", "value": "does not compete for nucleotide binding sites in Ssa2p"}, {"measurement": "fold improvement of binding affinity by nucleotides", "setting": "rSsa2p [1]; presence of nucleotides, gel filtration", "value": "10 -fold"}, {"measurement": "self-aggregation", "setting": "[2]", "value": "high propensity for self-aggregation"}, {"measurement": "selective leakage of intracellular ions and ATP", "setting": "yeast cells", "value": "induces selective leakage of intracellular ions and ATP from yeast cells"}, {"measurement": "time course of translocation", "setting": "C. albicans [3]; BHst 5 15 μM, NaPB, room temperature", "value": "Translocation happens very rapidly following only 5 min incubation; also recorded: the majority of Hst 5 is translocated intracellularly after 30 min"}, {"measurement": "reduction in Hst 5 translocation, Ssa2 150−156 mutant strain", "setting": "C. albicans [3]; P1 mutant Ssa2(150−156A3) as printed, BHst 5 15 μM", "value": "approximately 20%"}, {"measurement": "intracellular translocation, Ssa2(334−338A3) strain", "setting": "C. albicans [3]; T2 mutant with defective cell wall secretion of Ssa2p, BHst 5 15 μM", "value": "reduced Hst 5 translocation and killing to levels of the ssa2Δ knockout"}, {"measurement": "intracellular translocation, Ssa2(131−135A3) strain", "setting": "C. albicans [3]; downstream T1 mutant, BHst 5 15 μM", "value": "reduced, but did not prevent Hst 5 killing and intracellular uptake"}, {"measurement": "effect of mutations within Ssa2(342–355) on translocation", "setting": "C. albicans [3]; spot 32 region, data not shown", "value": "did not alter Hst 5 killing or translocation"}, {"measurement": "uptake in Ssa2p deletion mutants", "setting": "C. albicans [3]; ssa2Δ", "value": "reduced but measurable uptake"}, {"measurement": "reduction in cellular killing, Ssa2 150−156 mutant strain", "setting": "C. albicans [4]; P1 mutant Ssa2(150−156A3) as printed, 15 μM Hst 5, 1 h at 30°C", "value": "approximately 20%"}, {"measurement": "loss of killing function, Ssa2(150−156A4) strain", "setting": "C. albicans [4]; P1 mutant, result in words, 15 μM Hst 5, 1 h at 30°C", "value": "mild to moderate loss of function"}, {"measurement": "killing, Ssa2(334−338A3) strain", "setting": "C. albicans [4]; T2 mutant with defective cell wall secretion of Ssa2p, 15 μM Hst 5, 1 h at 30°C", "value": "reduced Hst 5 translocation and killing to levels of the ssa2Δ knockout; also recorded: significant loss of cytotoxic and transport functions"}, {"measurement": "killing, Ssa2(131−135A3) strain", "setting": "C. albicans [4]; downstream T1 mutant, 15 μM Hst 5, 1 h at 30°C", "value": "reduced, but did not prevent Hst 5 killing and intracellular uptake; also recorded: mild to moderate loss of function"}, {"measurement": "effect of mutations within Ssa2(342–355) on killing", "setting": "C. albicans [4]; spot 32 region, data not shown", "value": "did not alter Hst 5 killing or translocation"}, {"measurement": "toxicity to human tissues", "setting": "human tissues", "value": "without being toxic to human tissues"}, {"measurement": "effect of binding on thermolysin digestion sites of rSsa2p", "setting": "rSsa2p [5]", "value": "substantially alters available thermolysin digestion sites exposed for enzymatic cleavage"}]}, {"molecule": "drosocin: cationic antimicrobial peptide (GKPRPYSPRPTSHPRPIRV; ends and bridges not checked; UniProt P36193 22-40, looked up)", "values": [{"measurement": "binding by bacterial DnaK related to uptake and killing", "setting": "DnaK", "value": "shown to be related to their intracellular uptake and killing functions"}]}, {"molecule": "human β defensin 2", "values": [{"measurement": "killing of candidal cells via uptake mechanism involving Ssa proteins", "setting": "Candida albicans; ref Vylkova et al., 2006", "value": "can kill candidal cells"}]}, {"molecule": "pyrrhocoricin: cationic antimicrobial peptide (VDKGSYLPRPTPPRPIYNRN; ends and bridges not checked; UniProt P37362 1-20, looked up)", "values": [{"measurement": "binding by bacterial DnaK related to uptake and killing", "setting": "DnaK", "value": "shown to be related to their intracellular uptake and killing functions"}, {"measurement": "probable interaction site on DnaK", "setting": "DnaK; ref Otvos et al., 2000, Kragol et al.", "value": "C-terminal variable region of the lid domain outside the conventional peptide binding region"}]}]}
